Values after ≈ are worked out from the molar mass of the structure shown.
Columns and labels:
Type in all cases: functional
[1] = tested on: Staphylococcus warneri; assay: Antibacterial activity against Staphylococcus warneri after 18 to 22 hrs by broth microdilution method
In short: (§1)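 Broth microdilution per NCCLS in Mueller-Hinton II broth; isolates subcultured for purity. Compounds dissolved in DMSO, serial dilutions 256 to 0.5 µg/mL; inoculum 10^5/mL. Controls: organism without compound, medium only. Incubation 18 to 22 h at 35 °C. MIC is the lowest concentration giving complete growth inhibition, read by unaided eye.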

[2] = tested on: Klebsiella oxytoca; assay: Antibacterial activity against Klebsiella oxytoca after 18 to 22 hrs by broth microdilution method; in short: as §1
[3] = tested on: Candida parapsilosis; assay: Antifungal activity against Candida parapsilosis clinical isolate after 24 hrs by sabouraud dextrose broth based microdilution method; details: Lodderomyces parapsilosis
In short: (§2)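 Clinical isolates identified by conventional methods and subcultured for purity. Broth microdilution per NCCLS in Sabouraud dextrose broth; compounds dissolved in DMSO and serially diluted; inoculum 10^3/mL. Controls: fungi without compound, medium only. Incubated 24 h at 37 °C. MIC is the lowest concentration with complete growth inhibition by unaided eye. Values are geometric means over isolates per species.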

[4] = tested on: Enterococcus faecalis; assay: Antibacterial activity against […] faecalis after 18 to 22 hrs by broth microdilution method; in short: as §1
[5] = tested on: [Candida] sake; assay: Antifungal activity against Candida sake clinical isolate after 24 hrs by sabouraud dextrose broth based microdilution method; details: Fermentozyma sake; in short: as §2
[6] = tested on: Candida tropicalis; assay: Antifungal activity against Candida tropicalis clinical isolate after 24 hrs by sabouraud dextrose broth based microdilution method; in short: as §2
[7] = tested on: Candida albicans; assay: Antifungal activity against Candida albicans clinical isolate after 24 hrs by sabouraud dextrose broth based microdilution method; in short: as §2
[8] = tested on: Proteus mirabilis; assay: Antibacterial activity against Proteus mirabilis after 18 to 22 hrs by broth microdilution method; in short: as §1
[9] = tested on: Nakaseomyces glabratus; assay: Antifungal activity against Candida glabrata clinical isolate after 24 hrs by sabouraud dextrose broth based microdilution method; in short: as §2
[10] = tested on: Pichia kudriavzevii; assay: Antifungal activity against Candida krusei clinical isolate after 24 hrs by sabouraud dextrose broth based microdilution method; in short: as §2
[11] = tested on: Escherichia coli; assay: Antibacterial activity against Escherichia coli at after 18 to 22 hrs by broth microdilution method; in short: as §1
[12] = tested on: Enterobacter sp.; assay: Antibacterial activity against Enterobacter sp. after 18 to 22 hrs by broth microdilution method; in short: as §1
[13] = tested on: Staphylococcus haemolyticus; assay: Antibacterial activity against Staphylococcus haemolyticus after 18 to 22 hrs by broth microdilution method; in short: as §1
[14] = tested on: Staphylococcus aureus; assay: Antibacterial activity against Staphylococcus aureus after 18 to 22 hrs by broth microdilution method; in short: as §1

SMILES | MIC [1] [µg/mL] | MIC [2] [µg/mL] | MIC [3] [µg/mL] | MIC [4] [µg/mL] | MIC [5] [µg/mL] | MIC [6] [µg/mL] | MIC [7] [µg/mL] | MIC [8] [µg/mL] | MIC [9] [µg/mL] | MIC [10] [µg/mL] | MIC [11] [µg/mL] | MIC [12] [µg/mL] | MIC [14] [µg/mL] | MIC [13] [µg/mL]
C/C(=N\N=C1/SCC(=O)N1CN1C(=O)c2ccccc2C1=O)C1CCCCC1 | > 256 | > 256 | 16 (≈ 40.2 µM) | > 256 | 16 (≈ 40.2 µM) | 256 (≈ 642 µM) | 256 (≈ 642 µM) | > 256 | 16 (≈ 40.2 µM) | 16 (≈ 40.2 µM) | > 256 | > 256 | > 256 | > 256
CC1CC/C(=N\N=C2/SCC(=O)N2Cc2ccc([N+](=O)[O-])cc2)C1 (configuration not stated) | > 256 | > 256 | 64 (≈ 185 µM) | > 256 | 256 (≈ 739 µM) | 128 (≈ 370 µM) | 2 (≈ 5.77 µM) | > 256 | 16 (≈ 46.2 µM) | 256 (≈ 739 µM) | > 256 | > 256 | > 256 | > 256
C/C(=N\N=C1/SCC(=O)N1CN1C(=O)c2ccccc2C1=O)c1ccco1 | > 256 | > 256 | 256 (≈ 669 µM) | > 256 | 256 (≈ 669 µM) | 128 (≈ 335 µM) | 256 (≈ 669 µM) | > 256 | 16 (≈ 41.8 µM) | 256 (≈ 669 µM) | > 256 | > 256 | > 256 | > 256
O=C1c2ccccc2C(=O)N1CN1C(=O)CS/C1=N\N=C\c1cccnc1 | > 256 | > 256 | 16 (≈ 42.2 µM) | > 256 | 32 (≈ 84.3 µM) | 16 (≈ 42.2 µM) | 256 (≈ 675 µM) | > 256 | 8 (≈ 21.1 µM) | 8 (≈ 21.1 µM) | > 256 | > 256 | > 256 | > 256
O=C1CS/C(=N\N=C\c2ccco2)N1Cc1ccc([N+](=O)[O-])cc1 | > 256 | > 256 | 16 (≈ 46.5 µM) | > 256 | 2 (≈ 5.81 µM) | 2 (≈ 5.81 µM) | 4 (≈ 11.6 µM) | > 256 | 8 (≈ 23.2 µM) | 16 (≈ 46.5 µM) | > 256 | > 256 | > 256 | > 256
CC(C)=N/N=C1\SCC(=O)N1Cc1ccc([N+](=O)[O-])cc1 | > 256 | > 256 | 2 (≈ 6.53 µM) | > 256 | 2 (≈ 6.53 µM) | 2 (≈ 6.53 µM) | 4 (≈ 13.1 µM) | > 256 | 4 (≈ 13.1 µM) | 2 (≈ 6.53 µM) | > 256 | > 256 | > 256 | > 256
CC1CCCC/C1=N\N=C1/SCC(=O)N1Cc1ccc([N+](=O)[O-])cc1 (configuration not stated) | > 256 | > 256 | 16 (≈ 44.4 µM) | > 256 | 4 (≈ 11.1 µM) | 4 (≈ 11.1 µM) | 16 (≈ 44.4 µM) | > 256 | 32 (≈ 88.8 µM) | 2 (≈ 5.55 µM) | > 256 | > 256 | > 256 | > 256
O=C1c2ccccc2C(=O)N1CN1C(=O)CS/C1=N\N=C1CCCCC1 | > 256 | > 256 | 8 (≈ 21.6 µM) | > 256 | 32 (≈ 86.4 µM) | 8 (≈ 21.6 µM) | 8 (≈ 21.6 µM) | > 256 | 16 (≈ 43.2 µM) | 16 (≈ 43.2 µM) | > 256 | > 256 | > 256 | > 256

Continued, in another order:

MIC [1] [µg/mL] | MIC [2] [µg/mL] | MIC [3] [µg/mL] | MIC [4] [µg/mL] | MIC [5] [µg/mL] | MIC [6] [µg/mL] | MIC [7] [µg/mL] | MIC [8] [µg/mL] | MIC [9] [µg/mL] | MIC [10] [µg/mL] | MIC [11] [µg/mL] | MIC [12] [µg/mL] | MIC [14] [µg/mL] | SMILES | MIC [13] [µg/mL]
> 256 | > 256 | 2 (≈ 5.44 µM) | > 256 | 2 (≈ 5.44 µM) | 64 (≈ 174 µM) | 4 (≈ 10.9 µM) | > 256 | 8 (≈ 21.8 µM) | 2 (≈ 5.44 µM) | > 256 | > 256 | > 256 | CCCCC/C(C)=N/N=C1\SCC(=O)N1Cc1cccc2ccccc12 | > 256
> 256 | > 256 | 4 (≈ 10.9 µM) | > 256 | 2 (≈ 5.43 µM) | 2 (≈ 5.43 µM) | 4 (≈ 10.9 µM) | > 256 | 32 (≈ 86.9 µM) | 8 (≈ 21.7 µM) | > 256 | > 256 | > 256 | C/C(=N\N=C1/SCC(=O)N1Cc1ccc([N+](=O)[O-])cc1)c1ccccc1 | > 256
> 256 | > 256 | 16 (≈ 42.2 µM) | > 256 | 16 (≈ 42.2 µM) | 256 (≈ 675 µM) | 8 (≈ 21.1 µM) | > 256 | 8 (≈ 21.1 µM) | 2 (≈ 5.27 µM) | > 256 | > 256 | > 256 | C/C(=N\N=C1/SCC(=O)N1Cc1cccc2ccccc12)C1CCCCC1 | > 256
> 256 | > 256 | 4 (≈ 10.8 µM) | > 256 | 4 (≈ 10.8 µM) | 4 (≈ 10.8 µM) | 4 (≈ 10.8 µM) | > 256 | 32 (≈ 86.6 µM) | 32 (≈ 86.6 µM) | > 256 | > 256 | > 256 | C/C(=N\N=C1/SCC(=O)N1Cc1ccc([N+](=O)[O-])cc1)c1ccccn1 | > 256
> 256 | > 256 | 2 (≈ 6.42 µM) | > 256 | 2 (≈ 6.42 µM) | 2 (≈ 6.42 µM) | 4 (≈ 12.8 µM) | > 256 | 4 (≈ 12.8 µM) | 2 (≈ 6.42 µM) | > 256 | > 256 | > 256 | CC(C)=N/N=C1\SCC(=O)N1Cc1cccc2ccccc12 | > 256
> 256 | > 256 | 16 (≈ 47.1 µM) | > 256 | 2 (≈ 5.89 µM) | 2 (≈ 5.89 µM) | 2 (≈ 5.89 µM) | > 256 | 16 (≈ 47.1 µM) | 16 (≈ 47.1 µM) | > 256 | > 256 | > 256 | CCC(CC)=N/N=C1\SCC(=O)N1Cc1cccc2ccccc12 | > 256
> 256 | > 256 | 8 (≈ 22.8 µM) | > 256 | 2 (≈ 5.69 µM) | 2 (≈ 5.69 µM) | 4 (≈ 11.4 µM) | > 256 | 32 (≈ 91 µM) | 2 (≈ 5.69 µM) | > 256 | > 256 | > 256 | CC1CCC/C1=N\N=C1/SCC(=O)N1Cc1cccc2ccccc12 (configuration not stated) | > 256
> 256 | > 256 | 16 (≈ 43.5 µM) | > 256 | 2 (≈ 5.44 µM) | 2 (≈ 5.44 µM) | 2 (≈ 5.44 µM) | > 256 | 8 (≈ 21.8 µM) | 16 (≈ 43.5 µM) | > 256 | > 256 | > 256 | CCCC/C(CC)=N/N=C1\SCC(=O)N1Cc1cccc2ccccc12 | > 256
> 256 | > 256 | 16 (≈ 44.1 µM) | > 256 | 2 (≈ 5.52 µM) | 2 (≈ 5.52 µM) | 2 (≈ 5.52 µM) | > 256 | 8 (≈ 22.1 µM) | 16 (≈ 44.1 µM) | > 256 | > 256 | > 256 | CCCC/C(CC)=N/N=C1\SCC(=O)N1Cc1ccc([N+](=O)[O-])cc1 | > 256
> 256 | > 256 | 64 (≈ 182 µM) | > 256 | 256 (≈ 728 µM) | 128 (≈ 364 µM) | 2 (≈ 5.69 µM) | > 256 | 16 (≈ 45.5 µM) | 256 (≈ 728 µM) | > 256 | > 256 | > 256 | CC1CC/C(=N\N=C2/SCC(=O)N2Cc2cccc3ccccc23)C1 (configuration not stated) | > 256
